Test results: ChEMBL document CHEMBL4680124, “2-Styryl-4-aminoquinazoline derivatives as potent DNA-cleavage, p53-activation and in vivo effective anticancer agents” (Eur J Med Chem, 2020)
Calls of active or inactive are those of the source. The rule behind the calls is not given here.

Tests used:
PC-3 = assay: Cytotoxicity against human PC-3 cells assessed as reduction in cell viability preincubated for 48 hrs and measured after 4 hrs by MTT assay; format: functional, cell-based
MGC-803 [1] = assay: Antitumor activity against human MGC-803 cells xenografted in BALB/C nude mouse assessed as tumor growth inhibition at 10 mg/kg, ip administered every 2 days and measured 3 times per week; format: functional, organism-based; settings: time 2.0 day
Outline: (§1)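 Male BALB/c nude mice, 6 weeks old, given 5×10^6 MGC-803 cells s.c. in the flank. When tumors reached about 80 mm3, mice were randomized (n = 6/group) and dosed i.p. every 2 days. Vehicle was 5% DMSO in saline. Drug solutions were 1.0 or 2.0 mg/mL (DMSO/saline). Tumor length and width plus body weight were measured three times weekly; volume = lw²/2. Mean ± SD.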

L02 = assay: Cytotoxicity against human HL-7702 cells expressing wild type p53 assessed as reduction in cell viability preincubated for 48 hrs and measured after 4 hrs by MTT assay; format: functional, cell-based
A549 = assay: Cytotoxicity against human A549 cells expressing wild type p53 assessed as reduction in cell viability preincubated for 48 hrs and measured after 4 hrs by MTT assay; format: functional, cell-based
T-24 = assay: Cytotoxicity against human T-24 cells […] assessed as reduction in cell viability preincubated for 48 hrs and measured after 4 hrs by MTT assay; format: functional, cell-based
MGC-803 [2] = assay: Cytotoxicity against human MGC-803 cells expressing mutant type p53 assessed as reduction in cell viability preincubated for 48 hrs and measured after 4 hrs by MTT assay; format: functional, cell-based
DU-145 = assay: Cytotoxicity against human DU145 cells expressing mutant type p53 assessed as reduction in cell viability preincubated for 48 hrs and measured after 4 hrs by MTT assay; format: functional, cell-based
Outline: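 MTT assay. Cells grown in DMEM (T24, MGC-803, A549, HL-7702), RPMI-1640 (DU145) or DMEM-F12 (PC-3), each with 10% FBS. Exposed to 1.25–20 µM in medium with 1% DMSO for 48 h, then MTT for 4 h. Formazan dissolved in DMSO and read at 570 nm. Five wells per concentration; means ± SD of independent repeats.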

Mus musculus = assay: Toxicity against BALB/c nude mouse xenografted with human MGC-803 cells assessed as body weight at 10 mg/kg, ip administered every 2 days and measured 3 times per week for 16 days; format: organism-based; settings: in vivo, 384 h, time 16 day
Outline: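 Male BALB/c nude mice, 6 weeks old, received 5×10^6 MGC-803 cells subcutaneously in the flank. At about 80 mm3, mice were randomized (n = 6/group). They were dosed i.p. every 2 days with vehicle (5% DMSO in saline, v/v) or drug in DMSO/saline at 1.0 or 2.0 mg/mL. Body weight was recorded three times weekly; mean ± SD.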

MGC-803 [3] = assay: Antitumor activity against human MGC-803 cells xenografted in BALB/C nude mouse assessed as tumor growth inhibition at 10 mg/kg, ip administered every 2 days and measured 3 times per week for 16 days; format: functional; design: scale not given: the % may be the effect or the level left; settings: time 16 day; outline: as §1
MGC-803 [4] = assay: Induction of apoptosis in human MGC-803 cells assessed as increase in Bax expression at 5 uM measured after 24 hrs by Western blot analysis; format: functional, cell-based
Outline: (§2)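 MGC-803 cells (2×10^6) plated overnight, then treated for 24 h at 0.5, 1.0 or 2.5 µM (test agent) or 5.0 µM (comparator). Whole-cell lysates separated by SDS-PAGE, transferred to PVDF and probed with primary antibodies. AP-linked anti-rabbit IgG, ECL detection, β-actin loading control. Representative of three experiments.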

MGC-803 [5] = assay: Induction of apoptosis in human MGC-803 cells assessed as decrease in Bcl-2 expression at 5 uM measured after 24 hrs by Western blot analysis; format: functional, cell-based; outline: as §2
MGC-803 [6] = assay: Induction of apoptosis in human MGC-803 cells assessed as increase in Bim expression at 5 uM measured after 24 hrs by Western blot analysis; format: functional, cell-based
Outline: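 MGC-803 cells (2×10^6) cultured overnight, then exposed 24 h to 0.5, 1.0 or 2.5 μM, or 5.0 μM for the reference agent. Lysates were resolved by SDS-PAGE, transferred to PVDF and probed with primary antibodies. Detection used AP-linked anti-rabbit IgG and ECL. β-actin served as loading control.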

MGC-803 [7] = assay: Induction of apoptosis in human MGC-803 cells assessed as decrease in Bak expression at 5 uM measured after 24 hrs by Western blot analysis; format: functional, cell-based; outline: as §2
MGC-803 [8] = assay: Induction of apoptosis in human MGC-803 cells assessed as decrease in Bcl-xL expression at 5 uM measured after 24 hrs by Western blot analysis; format: functional, cell-based; outline: as §2
PLC-PRF-5 = assay: Antitumor activity against human PLC/PRF/5 cells xenografted in mouse assessed as tumor growth inhibition at 30 mg/kg; format: functional; settings: read-out: TGI

COc1cccc2c1C(=O)c1c(O)c3c(c(O)c1C2=O)C[C@@](O)(C(=O)CO)C[C@@H]3O[C@H]1C[C@H](N)[C@@H](O)[C@H](C)O1 [EPIRUBICIN]
IC50 (PC-3): 2.31 µM
Activity (MGC-803 [1]): Active
IC50 (L02): 2.1 µM
IC50 (A549): 0.82 µM
IC50 (T-24): 1.12 µM
IC50 (MGC-803 [2]): 1.2 µM
IC50 (DU-145): 2.01 µM
Activity (Mus musculus): Non-Toxic
Activity (MGC-803 [3]): 67.2%

COc1ccc(/C=C/c2nc(NCCCN(C)C)c3ccccc3n2)cc1
IC50 (PC-3): 16.3 µM
IC50 (L02): 25.3 µM
IC50 (A549): 24.8 µM
IC50 (T-24): 20.3 µM
IC50 (MGC-803 [2]): 18.3 µM
Activity (MGC-803 [4]): inactive
Activity (MGC-803 [5]): inactive
IC50 (DU-145): 15.3 µM
Activity (MGC-803 [6]): inactive
Activity (MGC-803 [7]): inactive
Activity (MGC-803 [8]): inactive
inhibition in vivo at 30 mg/kg (PLC-PRF-5): 60%

CN(C)CCCNc1nc(/C=C/c2ccc3c(c2)OCO3)nc2ccccc12
IC50 (PC-3): > 100 µM
IC50 (L02): 14.5 µM
IC50 (A549): > 100 µM
IC50 (T-24): 8.81 µM
IC50 (MGC-803 [2]): 14 µM
IC50 (DU-145): 25.4 µM

CCN(CC)CCNc1nc(/C=C/c2ccc3c(c2)OCO3)nc2ccccc12
IC50 (PC-3): 33.9 µM
IC50 (L02): 20.7 µM
IC50 (A549): 46.9 µM
IC50 (T-24): 8.68 µM
IC50 (MGC-803 [2]): 9.88 µM
IC50 (DU-145): 16.3 µM

COc1ccc(/C=C/c2nc(NCCN(C)C)c3ccccc3n2)cc1OC
IC50 (PC-3): > 100 µM
IC50 (L02): > 100 µM
IC50 (A549): > 100 µM
IC50 (T-24): > 100 µM
IC50 (MGC-803 [2]): > 100 µM
IC50 (DU-145): > 100 µM

COc1ccc(/C=C/c2nc(NCCCN(C)C)c3ccccc3n2)cc1OC
IC50 (PC-3): > 100 µM
IC50 (L02): > 100 µM
IC50 (A549): > 100 µM
IC50 (T-24): 88.4 µM
IC50 (MGC-803 [2]): > 100 µM
IC50 (DU-145): > 100 µM

CCN(CC)CCCNc1nc(/C=C/c2ccc3c(c2)OCO3)nc2ccc(Cl)cc12
IC50 (PC-3): > 100 µM
IC50 (L02): > 100 µM
IC50 (A549): > 100 µM
IC50 (T-24): 9.74 µM
IC50 (MGC-803 [2]): 12.9 µM
IC50 (DU-145): > 100 µM

COc1ccc(/C=C/c2nc(NCCN3CCOCC3)c3ccccc3n2)cc1OC
IC50 (PC-3): > 100 µM
IC50 (L02): > 100 µM
IC50 (A549): > 100 µM
IC50 (T-24): > 100 µM
IC50 (MGC-803 [2]): > 100 µM
IC50 (DU-145): > 100 µM

CCN(CC)CCNc1nc(/C=C/c2ccc([N+](=O)[O-])cc2)nc2ccc(Cl)cc12
IC50 (PC-3): > 100 µM
IC50 (L02): > 100 µM
IC50 (A549): > 100 µM
IC50 (T-24): 11 µM
IC50 (MGC-803 [2]): 7.12 µM
IC50 (DU-145): 12.4 µM

CN(C)CCNc1nc(/C=C/c2ccc([N+](=O)[O-])cc2)nc2ccccc12
IC50 (PC-3): 51.1 µM
IC50 (L02): 18 µM
IC50 (A549): 33.9 µM
IC50 (T-24): 8.95 µM
IC50 (MGC-803 [2]): 14.4 µM
IC50 (DU-145): 15.7 µM

COc1ccc(/C=C/c2nc(NCCN(C(C)C)C(C)C)c3cc(Cl)ccc3n2)cc1OC
IC50 (PC-3): > 100 µM
IC50 (L02): > 100 µM
IC50 (A549): > 100 µM
IC50 (T-24): 14.8 µM
IC50 (MGC-803 [2]): 15.6 µM
IC50 (DU-145): > 100 µM

COc1ccc(/C=C/c2nc(NCCN(C(C)C)C(C)C)c3ccccc3n2)cc1OC
IC50 (PC-3): 20.3 µM
IC50 (L02): > 100 µM
IC50 (A549): 38.8 µM
IC50 (T-24): 6.5 µM
IC50 (MGC-803 [2]): 15.5 µM
IC50 (DU-145): 15 µM

CC(C)N(CCNc1nc(/C=C/c2ccc([N+](=O)[O-])cc2)nc2ccccc12)C(C)C
IC50 (PC-3): > 100 µM
IC50 (L02): 8.96 µM
IC50 (A549): > 100 µM
IC50 (T-24): 14.2 µM
IC50 (MGC-803 [2]): 29.1 µM
IC50 (DU-145): > 100 µM

CCN(CC)CCCNc1nc(/C=C/c2ccc3c(c2)OCO3)nc2ccccc12
IC50 (PC-3): > 100 µM
IC50 (L02): > 100 µM
IC50 (A549): > 100 µM
IC50 (T-24): > 100 µM
IC50 (MGC-803 [2]): > 100 µM
IC50 (DU-145): > 100 µM

COc1ccc(/C=C/c2nc(NCCCCN)c3ccccc3n2)cc1OC
IC50 (PC-3): > 100 µM
IC50 (L02): > 100 µM
IC50 (A549): > 100 µM
IC50 (T-24): 30.9 µM
IC50 (MGC-803 [2]): 70.5 µM
IC50 (DU-145): > 100 µM

O=[N+]([O-])c1ccc(/C=C/c2nc(NCCN3CCCCC3)c3cc(Cl)ccc3n2)cc1
IC50 (PC-3): > 100 µM
IC50 (L02): > 100 µM
IC50 (A549): 41.1 µM
IC50 (T-24): 34.3 µM
IC50 (MGC-803 [2]): 20 µM
IC50 (DU-145): > 100 µM
